Compound activity as filed in PubChem BioAssay.
XiGFP reactiv = activators of inactive X chromosome reactivation, primary screen, imaging, XiGFP fibroblasts, GFP high-content imaging, set 2. 360,000 compounds, 0.055% hits. activation, % at 7.58 µM. AID 743238, 2013. XiGFP mouse fibroblasts, % GFP-positive cells imaging, 3 d; cells co-treated with 5-aza-dC sensitizer; scaled so ellipticine positive control = 100%;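 active means mean normalized replicate activation at least 10% and every replicate at or above 10%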;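 further: 0% = median of on-plate neutral control wells and 100% = ellipticine 6 µM median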
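Schedule: 3 d treatment, 15 min room-temperature fixation; system: 68-5-11 XiGFP fibroblast line; buffer or medium: DMEM plus 5-aza-dC sensitizer; control set: ellipticine 6 µM positive control; compound: one concentration, pinned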
NPR2 activator = human GC-B receptor activators, primary screen, HEK293 GC-B cells, cGMP TR-FRET, EC30 CNP | Atrial natriuretic peptide receptor 2 (Homo sapiens), P20594 | 370,000 compounds, 0.11% hits | 0% at EC30 CNP, 100% saturating CNP | AID 1920062, 2024 | activation, % at 10 µM;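 active means activation at 10 µM reaching about 35% in either raw or pattern-adjusted values, limit read from the data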
N-glyco inh = increase of ERlucT glycosylation luciferase signal, primary screen, N-linked glycosylation inhibitor project, D54 ERlucT cells, luminescence, set 2; D54 ERlucT glycosylation luciferase reporter, 24 h; percent of 100 nM tunicamycin response; reporter increase, % at 12.5 µM; 360,000 compounds, 0.23% hits;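 active means mean luciferase reporter signal, scaled so untreated is 0 and the glycosylation-blocking control 100, at or above a set limit in every replicate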;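 further: luciferase carries N-glycosylation sites so blocking glycosylation raises the light; 0% = median of neutral control wells and 100% = median of 100 nM tunicamycin wells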
NPR1 activator = GC-A stimulated cGMP production enhancers – HEK293 GC-A cells, cGMP TR-FRET, EC30 ANP, primary screen. Atrial natriuretic peptide receptor 1 (Homo sapiens), P16066. 0% at EC30 ANP, 100% saturating ANP. activation, % at 10 µM. 370,000 compounds, 0.14% hits; in the data active means activation above about 40%
Target sequence (P16066 whole entry, looked up): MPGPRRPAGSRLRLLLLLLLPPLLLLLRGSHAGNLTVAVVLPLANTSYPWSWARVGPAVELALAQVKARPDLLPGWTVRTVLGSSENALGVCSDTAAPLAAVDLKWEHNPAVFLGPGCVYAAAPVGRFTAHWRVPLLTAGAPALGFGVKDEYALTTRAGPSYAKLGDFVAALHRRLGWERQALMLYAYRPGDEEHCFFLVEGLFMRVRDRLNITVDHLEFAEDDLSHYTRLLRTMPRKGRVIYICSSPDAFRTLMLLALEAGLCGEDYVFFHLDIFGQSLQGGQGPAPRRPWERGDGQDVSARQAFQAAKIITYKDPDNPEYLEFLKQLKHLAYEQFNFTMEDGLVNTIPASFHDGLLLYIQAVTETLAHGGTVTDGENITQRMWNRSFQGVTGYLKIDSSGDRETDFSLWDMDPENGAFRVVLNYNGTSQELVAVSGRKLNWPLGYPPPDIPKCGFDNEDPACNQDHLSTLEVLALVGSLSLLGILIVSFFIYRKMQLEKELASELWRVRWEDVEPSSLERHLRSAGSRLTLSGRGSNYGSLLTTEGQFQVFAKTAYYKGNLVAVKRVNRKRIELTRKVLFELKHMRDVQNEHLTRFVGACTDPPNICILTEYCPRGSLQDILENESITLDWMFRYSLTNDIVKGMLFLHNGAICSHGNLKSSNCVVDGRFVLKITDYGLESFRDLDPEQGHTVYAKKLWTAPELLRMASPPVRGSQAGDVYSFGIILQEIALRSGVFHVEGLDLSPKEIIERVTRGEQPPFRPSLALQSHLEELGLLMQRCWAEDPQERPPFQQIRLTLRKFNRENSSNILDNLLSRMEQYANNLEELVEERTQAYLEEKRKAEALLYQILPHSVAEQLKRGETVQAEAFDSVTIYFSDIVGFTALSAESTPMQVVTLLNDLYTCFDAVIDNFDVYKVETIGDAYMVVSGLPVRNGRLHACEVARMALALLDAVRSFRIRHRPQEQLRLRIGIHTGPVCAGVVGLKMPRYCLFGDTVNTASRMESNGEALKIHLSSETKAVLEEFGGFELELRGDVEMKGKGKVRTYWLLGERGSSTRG
Vif imaging = HIV Vif self-association inhibitors, primary screen, imaging, HEK293T, single point | HEK293T cells, Vif self-association by quenched fluorescence, 24 h | inhibition, % at 7.49 µM | 340,000 compounds, 0.35% hits; in the data active means inhibition above about 50%, passing the limit was not always enough
CaV13 FRET inh = Disruptors of the CACNA1D IQ motif to Ca2+-dependent inactivation inhibitor domain association, primary screening, Förster resonance energy transfer in intact living … | HEK cells, CFP/YFP FRET ICDI-IQ, plate reader, 10 min; percent FRET-ratio fall versus neutral wells | inhibition, % at 12.3 µM | 340,000 compounds, 0.098% hits | AID 743397;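 active means mean replicate inhibition of at least 30% and at least 1% of replicates passing that level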;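 further: 0% = median of the neutral control wells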
The depositor's hits bear a star; · = no result given; + = active, no number; ! = a repeat was not active. Rows were chosen to be rich in hits. Some 0.7% of all compounds tested hit in one or more screens of this group.

SMILES	XiGFP reactiv	NPR2 activator	N-glyco inh	NPR1 activator	Vif imaging	CaV13 FRET inh
Cc1ccc(C)c(N2CCN(C(=O)Cn3cccc3)CC2)c1	·	5	1	-2	4	-8
CCc1ccc(NC(=O)Cn2c(=O)n(CCC(=O)NC3CCN(Cc4ccccc4)CC3)c(=O)c3ccccc32)cc1	0	-12	38*	-14	18	1
COc1ccc(C2CC(c3ccncc3)=NN2c2ccc(S(N)(=O)=O)cc2)cc1 (stereo not drawn)	0	5	8	24	93*	-16
Cc1ccccc1-c1nn(-c2ccccc2)cc1C(=O)NCC(c1ccco1)N1CCCC1 (stereo not drawn)	0	0	1	-2	-1	-3
CC(=O)c1cc2c(ccc3ccccc32)oc1=O	3	-1	2	6	0	+
CCOC(=O)c1ccccc1OCc1cc(/C=N/NC(=O)c2cccnc2)ccc1OC	0	1	0	-6	0	-5
C[C@@H]1COCc2cn(nn2)CC[C@@H](Cc2ccccc2)C(=O)N1	0	·	·	·	·	·
CCC(=O)N1CCN(c2cc(C)ccc2C)CC1	·	6	2	2	50*	-5
O=C(CC1CC1)Nc1ccc2c(c1)[C@H]1C[C@H](CC(=O)NC3CCCCC3)O[C@@H](CO)[C@H]1O2	0	·	·	·	·	·
CCOc1ccc(-c2nnc3n2N=C(c2ccc(OC)cc2)CS3)cc1	·	0	3	5	50*	-5
CC(=O)Nc1cccc(-c2ccnc3c2CC(C)(C(=O)Nc2cccc(C(C)=O)c2)O3)c1 (stereo not drawn)	0	-3	30*	-2	-11	-10
CC(C)(C)c1csc(N/N=C/c2ccc(O)cc2)n1	0	-2	2	-2	16	64*
COc1ccc(Br)cc1/C(C)=N/NC1=NCCN1	·	-5	-1	-2	5	-7
CC(C)COc1ccc(C(=O)OCC(=O)NCc2cccs2)cc1	0	2	22	-2	32	-9
COc1cccc(C#Cc2ccc([C@@H]3[C@@H](CO)N4C(=O)CN(C(C)=O)C[C@@H]34)cc2)c1	0	·	·	·	·	·
O=C(COc1ccc([N+](=O)[O-])cc1)Nc1ccc(S(=O)(=O)N2CCOCC2)cc1	0	-10	1	1	55*	-3
N#Cc1ccc(OCC(=O)OCC(=O)N2CCc3ccccc32)cc1	0	3	-2	1	-10	35*
CC1CCN(S(=O)(=O)N2CCC(C(=O)NC3CCCC3)CC2)CC1	0	-4	1	2	-2	76*
CCCCCCSc1cc(-c2nc3cc(C)ccn3c2NCCCC)ccc1OC	0	2	-5	8	-10	78*!
O=C(COC(=O)c1cnc(Cl)c(Cl)c1)c1ccc(F)cc1	0	-2	1	52*	-3	-6
CO[C@@H]1CN(C)C(=O)c2ccc(NC(=O)C3CC3)cc2OC[C@@H](C)N(Cc2ccccc2)C[C@@H]1C	0	·	·	·	·	·
C[C@@H]1CN([C@@H](C)CO)S(=O)(=O)c2ccc(C#C[C@@H](C)O)cc2O[C@@H]1CN(C)C(=O)C1CCC1	0	·	·	·	·	·
COc1cccc(-c2cn(CC[C@@H]3CC[C@H](NC(C)=O)[C@@H](CO)O3)nn2)c1	0	·	·	·	·	·
C[C@H]1CCCCO[C@@H](CN(C)Cc2ccc(C(=O)O)cc2)[C@@H](C)CN([C@@H](C)CO)C(=O)c2cc(NS(=O)(=O)c3ccc(F)cc3)ccc2O1	-1	·	·	·	·	·
C[C@@H]1CN([C@@H](C)CO)C(=O)c2cc(C#CCN(C)C)cnc2O[C@H]1CN(C)C(=O)c1ccc(F)cc1	-1	·	·	·	·	·
SMILES	XiGFP reactiv	NPR2 activator	N-glyco inh	NPR1 activator	Vif imaging	CaV13 FRET inh
CC(=O)Nc1ccc(NC(=O)[C@@H]2CCCC[C@@H]2C(=O)O)cc1	0	6	2	-7	83*	3
COc1cc(/C=C/C(=O)OCC(=O)N(C)Cc2ccccc2)ccc1O	0	-1	-5	0	51*	-18
CCCCNc1c(-c2ccc(SC(C)CC)c(OC)c2)nc2ccc(Cl)cn12 (stereo not drawn)	0	21	-5	40*	10	-5
CCOc1ccc(Br)cc1C(=O)Nc1ccc(C(=O)NCC(C)C)cc1	0	14	115*	8	-3	-3
C/C=C/c1ccc2c(c1)O[C@H](CN(C)CC1CCCC1)[C@@H](C)CN([C@H](C)CO)S2(=O)=O	0	·	·	·	·	·
COc1ccc(NC(=O)c2ccc([N+](=O)[O-])o2)cc1	0	-4	31*	0	15	3
Cc1ccc(C(C(=O)NCc2ccc(F)cc2)N(Cc2ccco2)C(=O)c2snc(C(N)=O)c2N)o1 (stereo not drawn)	0	-8	-5	-30	58*	-3
CCCCCn1cnc2c(=S)nc(N)[nH]c21	0	81*	0	75*	0	-14
CC(C)Nc1c(N)c(=O)oc2ccccc12	·	-5	1	-11	59*	-2
Cc1ccc2c(CNCc3ccccc3)cc(=O)oc2c1	0	1	29*	2	1	-3
Cc1ccccc1CC(=O)Nc1ccon1	0	-4	-1	6	11	-5
O=C(CCl)Nc1cccc(S(=O)(=O)NC2=NCCC2)c1	·	4	60*	1	3	-16
CO[C@H]1CN(C)C(=O)c2ccc(NC(=O)c3ccc(F)cc3)cc2OC[C@@H](C)N(C(=O)CN(C)C)C[C@@H]1C	0	·	·	·	·	·
CC(=O)N1Cc2ccccc2CC1C(=O)N1CCN(c2ccccc2)CC1 (stereo not drawn)	0	78*	0	1	13	-2
COc1cc2c(C#N)c(N3CCCC3)nc(N)c2c(N)n1	0	1	1	8	16	-7
Cc1ccc(-c2nc3cnccn3c2Nc2ccc3c(c2)OCCO3)o1	·	23	4	19	2	-5
CO[C@H]1CN(C)C(=O)c2cc(NC(=O)C3CC3)ccc2OC[C@@H](C)N(C(C)=O)C[C@H]1C	-1	·	·	·	·	·
C[C@H](CO)N1C[C@H](C)[C@@H](CN(C)Cc2ccc(C(F)(F)F)cc2)Oc2ccc(NS(=O)(=O)c3cn(C)cn3)cc2CC1=O	0	·	·	·	·	·
NS(=O)(=O)c1cccc(-n2cnnn2)c1	40*	0	0	6	11	-6
